# Bioassay records from PubChem.
# Hits are enriched below; roughly 1.6% of the tested compounds scored in any of these assays.
# eIF4H FP inh – inhibitors of RNA binding by human eIF4H; actives 0.94% (n = 290,000); inhibition, % at 35 µM; eIF4H fluorescence polarization binding assay; Q15056;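 further: calls also rest on retests at 20 µM and on dose response follow-up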
# MLLE-PAM2 inh – blocks PAM2 peptide binding to the PABP1 MLLE domain | AID 588489 | GST-MLLE / FITC-PAM2 fluorescence polarization | actives 0.36% (n = 360,000) | inhibition, % at 20 µM | P11940; in the data active means inhibition above about 35%, passing the limit was not always enough
# Target sequence (P11940 whole entry, looked up, the tested form may be a part): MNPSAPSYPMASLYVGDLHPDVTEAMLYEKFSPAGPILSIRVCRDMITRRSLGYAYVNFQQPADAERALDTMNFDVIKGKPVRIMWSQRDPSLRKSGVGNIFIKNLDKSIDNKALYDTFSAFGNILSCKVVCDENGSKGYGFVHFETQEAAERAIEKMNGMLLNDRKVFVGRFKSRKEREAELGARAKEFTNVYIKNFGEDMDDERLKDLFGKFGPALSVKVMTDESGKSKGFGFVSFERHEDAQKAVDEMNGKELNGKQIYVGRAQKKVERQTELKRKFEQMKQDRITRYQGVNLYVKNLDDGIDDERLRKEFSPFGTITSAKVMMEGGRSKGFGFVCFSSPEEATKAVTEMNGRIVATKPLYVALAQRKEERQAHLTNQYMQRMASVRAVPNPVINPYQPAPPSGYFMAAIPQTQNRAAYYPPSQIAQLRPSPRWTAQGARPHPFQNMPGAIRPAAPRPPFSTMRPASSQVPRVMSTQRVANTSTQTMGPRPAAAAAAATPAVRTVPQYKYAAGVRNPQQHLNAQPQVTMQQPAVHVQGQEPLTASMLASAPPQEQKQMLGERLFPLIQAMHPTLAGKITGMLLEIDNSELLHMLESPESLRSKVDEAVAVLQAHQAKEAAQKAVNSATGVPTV
# RBBP9 inhibitor – human RBBP9 hydrolase inhibition. O75884. recombinant RBBP9, FP-Rh probe fluorescence polarization. inhibition, % at 7.94 µM. actives 0.2% (n = 220,000). AID 1515;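 active means inhibition above the campaign mean of all tested compounds plus 3 SD, cut at about 14% in these data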
#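 System: RBBP9 protein / Quantity: 2.5 µM RBBP9 dispensing solution, before mixing / Also added: Serine-hydrolase probe FP-Rh, 375 nM pre-mixing / Dosing: 7.94 µM single dose, 0.794% DMSO / Timing: enzyme-compound preincubation 30 min, then probe labeling 45 min, 25 °C / Signal: FP readout at 525/598 nm / Controls: DMSO-treated enzyme wells and wells lacking RBBP9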
# TCR-CD3 inh – human TCR-CD3 binding inhibition; AID 651800; TAMRA-labeled TCR probe fluorescence, biochemical; actives 0.37% (n = 360,000); inhibition, % at 9.4 µM; in the data active means inhibition above about 19%;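 further: recombinant mutant TCR 2C K166C tagged with TAMRA read by polarization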
# PABP FP inh – PABP-poly(A) binding inhibition; P11940; PABP-poly(A) RNA binding, fluorescence polarization; calls only at 35 µM; actives 1% (n = 290,000);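 further: calls also rest on retests at 20 µM and on dose response follow-up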
# Hits are given with their value; 0 = inactive; ? = inconclusive; - = no result given; + = active, no number. Unless noted, how the calls were made is not given here.
SMILES,eIF4H FP inh,MLLE-PAM2 inh,RBBP9 inhibitor,TCR-CD3 inh,PABP FP inh
COc1ccc(O)c(C(=O)c2cc(SCC(=O)O)c3nc4sc5c(c4c(=O)n3c2)CCCC5)c1,81,0,0,0,+
CC(C)CCNC(=O)[C@@H](Cc1ccccc1)NC(=O)[C@H]1O[C@@H](n2ccc(=O)[nH]c2=O)[C@H](O)[C@@H]1O,-,-,-,0,-
O=[N+]([O-])c1cc(Br)cc(C=Nc2ccc3c(c2)OCO3)c1O,69,0,0,0,+
CC1(OC(=O)CCc2ccccc2)C(=O)C=C2C=C(c3ccsc3)OC=C2C1=O (stereo not given),69.9,-,-,-,+
CC1=NN(c2ccccc2)C(=O)C1N=Nc1ccc(C)cc1 (stereo not given),0,-,0,-,0
Nc1nc2c(ncn2[C@@H]2O[C@H](C(=O)NCCCN3CCCC3=O)[C@@H](O)[C@H]2O)c(=O)[nH]1,-,-,-,0,-
Cc1cccn2c(CNCCCn3ncc4ccccc43)c(C(=O)N3CCCCC3)nc12,0,0,0,0,+
Oc1ccc(C(=S)N2CCCCCC2)cc1,0,36.6,0,0,0
O=C(N[C@@H](Cc1cccnc1)C(=O)N1CCC[C@H]1C(=O)NCCc1ccccc1Cl)C1CCCC1,-,-,-,0,-
CCOC(=O)c1ccc[n+](CC(=O)c2ccc(OC)cc2)c1,0,0,0,0,0
O=C(Nc1nc2ccsc2c(=O)s1)c1ccco1,64,0,0,0,0
O=C(c1ccco1)N(c1ccccn1)c1ccccn1,0,0,0,0,0
CCOC(=O)c1c(C)[nH]c(O)c1C=Nc1ccccc1,0,0,0,0,0
COc1ccc(NC(=O)Nc2sc(NS(=O)(=O)c3ccccc3)nc2C)cc1,0,40,0,0,0
CCOc1ccc(N2C(=O)CSC2=S)cc1,0,0,-,0,0
C[C@@H]1ON(C)[C@H]2C[C@H]3c4[nH]c5cccc(Br)c5c4CCN3C(=O)[C@@H]12,-,-,-,0,-
Cc1ccn(C)c(=N)c1,+,0,0,0,+
Oc1ccccc1C=NC(N=Cc1ccccc1O)c1ccccc1O (stereo not given),-,-,-,0,-
CC(C)(C)OC(=O)NCCCCCNC(=O)c1[nH]cnc1C(=O)N[C@@H](Cc1ccccc1)C(=O)OCc1ccccc1,108.9,0,0,0,+
COc1cc(/C=C/C(=O)Nc2cc(S(=O)(=O)N3CCOCC3)ccc2N2CCCC2)cc(OC)c1OC,0,40,0,0,0
CC(C)C(=O)Nc1ccc(C(=O)N/N=C/c2cc(Br)cc(Br)c2O)cc1,0,0,0,0,0
COC(=O)c1ccc2nc(-c3ccco3)c(Cc3ccccc3OC)n2c1,-,-,-,0,-
CC(=O)N1CCN(c2ccc(N3CCN(Cc4ccccc4)[C@@H](C)C3)c(C)c2)[C@@H](C)C1,-,-,-,0,-
O=C(CSc1nccn(-c2ccc(Br)cc2)c1=O)NC1CCCC1,-,44.6,-,0,-
C[C@H](NS(=O)(=O)c1ccc2c(c1)OCCCO2)C(=O)N1CCN(c2ccc(F)cc2)CC1,-,40.8,-,0,-
SMILES,eIF4H FP inh,MLLE-PAM2 inh,RBBP9 inhibitor,TCR-CD3 inh,PABP FP inh
C[n+]1cc(-c2ccccc2)n2c1CCCCC2,0,0,0,-,+
O=C(N/N=C/c1ccc(OC(=O)c2ccccc2Cl)cc1)c1ccccn1,0,0,-,-,0
Cc1cccc(NC(=S)NNC(=O)CC(C)O)c1C (stereo not given),0,0,0,0,0
O=C(Cc1ccccc1)N/N=C/c1ccc(OC(=O)/C=C\c2ccco2)cc1,0,0,0,0,0
COc1ccc([N+](=O)[O-])cc1CN1CCN(c2ncc(Cc3ccccc3)cn2)CC1,-,-,-,0,-
CC(C)OC(=O)[C@H]1[C@H](c2ccc(Cl)cc2)[C@@](C#N)(C(N)=O)[C@@H]2C=CC(C(N)=O)=CN21,53,0,0,-,+
CCOc1ccc(NC(=O)C2CCC(C)(C(=O)O)C2(C)C)cc1 (stereo not given),130.3,0,0,0,?
COc1cc(-c2nc3ccccn3c2/N=C/c2cccc(OC)c2O)ccc1O,0,0,0,0,0
CCOc1ccccc1NC(=O)CSc1nnc(-c2cccnc2)o1,-,50.4,-,0,-
CCOC(=O)CSC1=C(C#N)C(c2sccc2C)C(C(C)=O)=C(C)N1 (stereo not given),0,0,0,0,0
CC1(OC(=O)C2CCCC2)C(=O)C=C2C=C(c3ccsc3)OC=C2C1=O (stereo not given),0,0,-,0,0
CCOC(=O)N1CCN(C(=O)C[C@H]2C[C@@]3(C(=O)OC)C(=C[C@H](C(C)(C)C)O[C@@H]3C)N(Cc3ccccc3)C2=O)CC1,-,-,-,0,-
COc1ccc2c(c1)c(=O)oc1cc(OCC(=O)NC3CCCCC3)ccc12,91.1,0,0,0,0
